The results in this text go back to ChEMBL document CHEMBL1124858, “Methylsulfamic acid esters. A new chemical class of oral antiarthritic agents” (1990).

Experiment [1] relates to Rattus norvegicus. Kind of experiment: Evaluated for the carrageenan-induced pleural volume in rats at a dose of 3.16 mg/kg after peroral administration. It is filed as functional. As to conditions: route oral. Put shortly: (§1)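 Carrageenan-induced pleurisy in rats, Evans blue pleural effusion assay. Twenty oral doses, one per day, were given before carrageenan challenge. Pleural volume is mL ± SD, n = 6 per group, with % change from control and Dunnett's t test (p < 0.05).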

The species named for experiment [2] is Rattus norvegicus. The experiment can be described thus: 32-day X-ray(0= normal to 10= maximum joint destruction) was determined. The experiment is classed as functional. The method, boiled down:
(§2)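 Adjuvant-induced arthritic rats were dosed orally once daily from day 18 through day 50 after adjuvant injection, on a therapeutic regimen. The uninjected joint was X-rayed and scored blind at 32 days on an arbitrary scale from 0 (normal) to 10 (maximum joint destruction). Values are mean ± SD, compared with vehicle control by Dunnett's t test (p < 0.05).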

The species named for experiment [3] is Rattus norvegicus. The experiment can be described thus: Weight change of rat was determined; + = significant increase in weight change from control. It is filed as functional, organism-based. The method, boiled down:
(§3)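 In adjuvant arthritic rats dosed orally from day 18 through day 50 post adjuvant injection, weight change was compared with vehicle control by Dunnett's t test.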

Experiment [4] relates to Mus musculus. The experiment can be described thus: Evaluated for the delayed type hypersensitivity (DTH) response to methylated BSA (mBSA) in sensitive mice after peroral administration of 50 mg/kg. It is filed as functional. The following applies: route oral. Put shortly:
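Mice were sensitized to mBSA on day 0, dosed orally on days 4, 5, 6 and 7, and challenged with mBSA in the left hind paw on day 7. Paw weight was measured 24 h after challenge, with 10 mice per group. Negative controls received Freund's complete adjuvant without mBSA.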

Experiment [5] has as its system Rattus norvegicus. The experiment can be described thus: Evaluated for the adjuvant-induced arthritis edema of uninjected paw on 11-day after 31.6 mg/kg dose of peroral administration of the compound. The following applies: route oral.
Experiment [6] concerns Rattus norvegicus. The experiment can be described thus: Evaluated for the adjuvant-induced arthritis edema of uninjected paw on 32-day after 31.6 mg/kg dose of peroral administration of the compound. The following applies: route oral.
For experiment [7], the species on record is Rattus norvegicus. The experiment can be described thus: X-rays scored on an arbitrary (0=normal to 10=max. joint destruction) scale in a blinded manner was determined; 32-day X-ray. It is filed as functional. Put shortly: as §2
For experiment [8], the species on record is Rattus norvegicus. Kind of experiment: Weight change of rat was determined; Not significant. The experiment is classed as functional, organism-based. The method, boiled down: as §3
The test system of experiment [9] is Rattus norvegicus. Kind of experiment: Evaluated for the adjuvant-induced arthritis edema of uninjected paw on 11-day after 100 mg/kg dose of peroral administration of the compound. As to conditions: route oral.
Experiment [10] concerns Rattus norvegicus. The experiment can be described thus: Evaluated for the adjuvant-induced arthritis edema of uninjected paw on 32-day after 100 mg/kg dose of peroral administration of the compound. As to conditions: route oral.
In experiment [11] the test system is Mus musculus. The experiment can be described thus: Evaluated for the Delayed type hypersensitivity (DTH) response to methylated BSA (mBSA) in sensitive mice at a dose of 31.6.00 mg/kg after peroral administration. The experiment is classed as functional. Put shortly: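 Delayed-type hypersensitivity in mice: sensitized to mBSA on day 0, dosed orally on days 4, 5, 6 and 7, then challenged with mBSA in the left hind paw on day 7. Paw weight was measured 24 h after challenge. n = 10 per group. Result is % change from sensitized positive control, by Dunnett's t test. Negative control received Freund's complete adjuvant without mBSA.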

Experiment [12] deals with Rattus norvegicus. Kind of experiment: Evaluated for the […] on 32-day after 10 mg/kg dose of peroral administration of the compound. The following applies: route oral. It is filed as functional. Put shortly:
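Adjuvant-induced arthritic rat model with oral dosing from day 18 through day 50 post adjuvant. Edema was the volume change of the uninjected hind paw. The 11-day Δ is day 29 volume minus day 18 volume; the 32-day Δ is day 50 minus day 18. Values are mL ± SD against a vehicle control, by Dunnett's t test (p < 0.05).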

In experiment [13] the test system is Rattus norvegicus. The experiment can be described thus: Evaluated for the carrageenan-induced pleural volume in rats at a dose of 100 mg/kg after peroral administration. The experiment is classed as functional. The following applies: route oral. Put shortly: as §1
Experiment [14] has as its system Rattus norvegicus. The experiment can be described thus: Evaluated for the carrageenan-induced pleural volume in rats at a dose of 4 mg/kg after peroral administration. The experiment is classed as functional. As to conditions: route oral. The method, boiled down: as §1
The subject of experiment [15] is Rattus norvegicus. The experiment can be described thus: Evaluated for the adjuvant-induced arthritis edema of uninjected paw on 11-day after 1 mg/kg dose of peroral administration of the compound. As to conditions: route oral.
Experiment [16] concerns Rattus norvegicus. The experiment can be described thus: Evaluated for the adjuvant-induced arthritis edema of uninjected paw on 32-day after 1 mg/kg dose of peroral administration of the compound. As to conditions: route oral.
Experiment [17] concerns Rattus norvegicus. Kind of experiment: Evaluated for the adjuvant-induced arthritis edema of uninjected paw on 11-day after 10 mg/kg dose of peroral administration of the compound. As to conditions: route oral.
Experiment [18] deals with Rattus norvegicus. The experiment can be described thus: Evaluated for the adjuvant-induced arthritis edema of uninjected paw on 11-day after 3.16 mg/kg dose of peroral administration of the compound. The following applies: route oral.
Experiment [19] concerns Rattus norvegicus. Kind of experiment: Evaluated for the adjuvant-induced arthritis edema of uninjected paw on 32-day after 3.16 mg/kg dose of peroral administration of the compound. As to conditions: route oral.
The subject of experiment [20] is Rattus norvegicus. Kind of experiment: Evaluated for the adjuvant-induced arthritis edema of uninjected paw on 32-day after 10 mg/kg dose of peroral administration of the compound. As to conditions: route oral.

“And” between values parts separate entries of the source, which are not always exact repeats. Equal entries are not always repeated. The source made the active and inactive calls. The calls are words filed in the database; no cut-off is given here. Bounds are passed on as bounds.

In turn, `COc1ccc2c(c1)c(CC(=O)O)c(C)n2C(=O)c1ccc(Cl)cc1` [INDOMETHACIN] returned a Pleural volume in [1] of 3.5 mL. Further, the Score in experiment [2] is 3.54 and <4.07 and <3.8 and <4.04. Besides, the Weight change result in experiment [3] is “Active”.

For the compound `O=P1(N(CCCl)CCCl)NCCCO1` (stereo unspecified) [CYCLOPHOSPHAMIDE ANHYDROUS], the Paw weight in experiment [4] came out at 153 mg.

`CNS(=O)(=O)OC[C@H](COc1ccccc1OC)OS(=O)(=O)NC` displayed a Score in experiment [2] of 7.86. Further, the Edema in [5] is 0.16 mL; in experiment [6], -0.03 mL.

`COc1ccccc1OCC(O)CO` (stereo unspecified) [GUAIFENESIN]: the Score in [7] was 8.83. Moreover, in [8], the Weight change entry is “inactive”. Besides, the Edema is 0.07 mL in experiment [9] and -0.4 mL in [10].

Compound `CNS(=O)(=O)OCC(COc1ccccc1OC)OS(=O)(=O)NC` (stereo unspecified) showed a Paw weight in experiment [11] of 179 mg. Further, the Edema was -0.41 mL and <-0.42 mL and <-0.61 mL in [12]; 0.1 mL in experiment [15]; <-0.23 mL in experiment [16]; <-0.39 mL in [17]; <-0.14 mL in experiment [18]; <-0.38 mL in experiment [19]. The Pleural volume worked out at 4.92 mL in experiment [13] and 5.2 mL in [14]. For the same compound, the Score in experiment [2] is <5.82 and <5.77 and <6.9 and 7.8. Further, the Weight change result in experiment [8] is “inactive”.

`CNS(=O)(=O)OC[C@@H](COc1ccccc1OC)OS(=O)(=O)NC`: the Score in [2] is <4.96 and 6.64. The Weight change result in [8] is “inactive”. In addition, the Edema in [17] was <-0.33 mL; in experiment [20], <-0.46 mL.
